System: HEK-293T
Test: Multiplex assay against HEK293T;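 for Population Tubulin-Different-Phenotype (%): share of the cells with healthy nuclei that show this phenotype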
Assay type: toxicity, cell-based
Details: human
Summary of the method: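 Cells stained live at seeding with Hoechst33342, BioTracker Green Microtubule Cytoskeleton Dye, MitoTracker Red and Annexin V Alexa Fluor 680 were imaged on a CQ1 microscope at 37°C and 5% CO2 after compound addition. Their classification by CellPathfinder machine-learning gating ran from Hoechst high-intensity objects versus normal cells, to healthy, pyknosed or fragmented nuclei among normal cells, to mitotic or apoptotic among pyknosed cells. Tubulin, mitochondrial-mass and membrane-permeability phenotypes are per cents of healthy-nucleus cells.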

[1] = 12 h, 1 µM, compound concentration 1 uM, replicate 1
[2] = 12 h, 1 µM, compound concentration 1 uM, replicate 2
[3] = 12 h, 10 µM, compound concentration 10 uM, replicate 1
[4] = 12 h, 10 µM, compound concentration 10 uM, replicate 2
[5] = 24 h, 1 µM, compound concentration 1 uM, replicate 1
[6] = 24 h, 1 µM, compound concentration 1 uM, replicate 2
[7] = 24 h, 10 µM, compound concentration 10 uM, replicate 1
[8] = 24 h, 10 µM, compound concentration 10 uM, replicate 2
[9] = 48 h, 1 µM, compound concentration 1 uM, replicate 1
[10] = 48 h, 1 µM, compound concentration 1 uM, replicate 2
[11] = 48 h, 10 µM, compound concentration 10 uM, replicate 1
[12] = 48 h, 10 µM, compound concentration 10 uM, replicate 2

CCCn1c(=O)c2[nH]c(C34CC5CC(CC3C5)C4)nc2n(CCC)c1=O [ROLOFYLLINE]
Population Apoptotic (%) [1]: 63%
Population Fragmented Nuclei (%) [1]: 14%
Population Healthy Nuclei (%) [1]: 30%
Population Hoechst High Intensity Objects (%) [1]: 15%
Population Membrane Permeable-Phenotype (%) [1]: 3%
Population Mitochondria Different-Phenotype (%) [1]: 84%
Population Mitotic Cells (%) [1]: 36%
Population Normal (%) [1]: 84%
Population Pyknosed Nuclei (%) [1]: 55%
Population Tubulin-Different-Phenotype (%) [1]: 70%
Total Cell Count [1]: 200
Population Apoptotic (%) [2]: 12%
Population Fragmented Nuclei (%) [2]: 6%
Population Healthy Nuclei (%) [2]: 43%
Population Hoechst High Intensity Objects (%) [2]: 4%
Population Membrane Permeable-Phenotype (%) [2]: 10%
Population Mitochondria Different-Phenotype (%) [2]: 18%
Population Mitotic Cells (%) [2]: 87%
Population Normal (%) [2]: 95%
Population Pyknosed Nuclei (%) [2]: 50%
Population Tubulin-Different-Phenotype (%) [2]: 15%
Total Cell Count [2]: 185
Population Apoptotic (%) [3]: 78%
Population Fragmented Nuclei (%) [3]: 12%
Population Healthy Nuclei (%) [3]: 28%
Population Hoechst High Intensity Objects (%) [3]: 15%
Population Membrane Permeable-Phenotype (%) [3]: 1%
Population Mitochondria Different-Phenotype (%) [3]: 96%
Population Mitotic Cells (%) [3]: 21%
Population Normal (%) [3]: 84%
Population Pyknosed Nuclei (%) [3]: 59%
Population Tubulin-Different-Phenotype (%) [3]: 80%
Total Cell Count [3]: 256
Population Apoptotic (%) [4]: 41%
Population Fragmented Nuclei (%) [4]: 5%
Population Healthy Nuclei (%) [4]: 24%
Population Hoechst High Intensity Objects (%) [4]: 9%
Population Membrane Permeable-Phenotype (%) [4]: 12%
Population Mitochondria Different-Phenotype (%) [4]: 84%
Population Mitotic Cells (%) [4]: 58%
Population Normal (%) [4]: 90%
Population Pyknosed Nuclei (%) [4]: 69%
Population Tubulin-Different-Phenotype (%) [4]: 87%
Total Cell Count [4]: 143
Population Apoptotic (%) [5]: 50%
Population Fragmented Nuclei (%) [5]: 14%
Population Healthy Nuclei (%) [5]: 32%
Population Hoechst High Intensity Objects (%) [5]: 22%
Population Membrane Permeable-Phenotype (%) [5]: 1%
Population Mitochondria Different-Phenotype (%) [5]: 77%
Population Mitotic Cells (%) [5]: 49%
Population Normal (%) [5]: 77%
Population Pyknosed Nuclei (%) [5]: 53%
Population Tubulin-Different-Phenotype (%) [5]: 83%
Total Cell Count [5]: 212
Population Apoptotic (%) [6]: 15%
Population Fragmented Nuclei (%) [6]: 4%
Population Healthy Nuclei (%) [6]: 59%
Population Hoechst High Intensity Objects (%) [6]: 3%
Population Membrane Permeable-Phenotype (%) [6]: 11%
Population Mitochondria Different-Phenotype (%) [6]: 17%
Population Mitotic Cells (%) [6]: 85%
Population Normal (%) [6]: 96%
Population Pyknosed Nuclei (%) [6]: 36%
Population Tubulin-Different-Phenotype (%) [6]: 38%
Total Cell Count [6]: 228
Population Apoptotic (%) [7]: 77%
Population Fragmented Nuclei (%) [7]: 13%
Population Healthy Nuclei (%) [7]: 31%
Population Hoechst High Intensity Objects (%) [7]: 14%
Population Membrane Permeable-Phenotype (%) [7]: 2%
Population Mitochondria Different-Phenotype (%) [7]: 97%
Population Mitotic Cells (%) [7]: 22%
Population Normal (%) [7]: 85%
Population Pyknosed Nuclei (%) [7]: 54%
Population Tubulin-Different-Phenotype (%) [7]: 71%
Total Cell Count [7]: 255
Population Apoptotic (%) [8]: 40%
Population Fragmented Nuclei (%) [8]: 7%
Population Healthy Nuclei (%) [8]: 38%
Population Hoechst High Intensity Objects (%) [8]: 7%
Population Membrane Permeable-Phenotype (%) [8]: 22%
Population Mitochondria Different-Phenotype (%) [8]: 75%
Population Mitotic Cells (%) [8]: 60%
Population Normal (%) [8]: 92%
Population Pyknosed Nuclei (%) [8]: 53%
Population Tubulin-Different-Phenotype (%) [8]: 87%
Total Cell Count [8]: 150
Population Apoptotic (%) [9]: 50%
Population Fragmented Nuclei (%) [9]: 20%
Population Healthy Nuclei (%) [9]: 27%
Population Hoechst High Intensity Objects (%) [9]: 23%
Population Membrane Permeable-Phenotype (%) [9]: 4%
Population Mitochondria Different-Phenotype (%) [9]: 61%
Population Mitotic Cells (%) [9]: 49%
Population Normal (%) [9]: 76%
Population Pyknosed Nuclei (%) [9]: 52%
Population Tubulin-Different-Phenotype (%) [9]: 70%
Total Cell Count [9]: 227
Population Apoptotic (%) [10]: 8%
Population Fragmented Nuclei (%) [10]: 6%
Population Healthy Nuclei (%) [10]: 78%
Population Hoechst High Intensity Objects (%) [10]: 4%
Population Membrane Permeable-Phenotype (%) [10]: 14%
Population Mitochondria Different-Phenotype (%) [10]: 7%
Population Mitotic Cells (%) [10]: 91%
Population Normal (%) [10]: 95%
Population Pyknosed Nuclei (%) [10]: 15%
Population Tubulin-Different-Phenotype (%) [10]: 30%
Total Cell Count [10]: 417
Population Apoptotic (%) [11]: 64%
Population Fragmented Nuclei (%) [11]: 18%
Population Healthy Nuclei (%) [11]: 31%
Population Hoechst High Intensity Objects (%) [11]: 12%
Population Membrane Permeable-Phenotype (%) [11]: 4%
Population Mitochondria Different-Phenotype (%) [11]: 98%
Population Mitotic Cells (%) [11]: 35%
Population Normal (%) [11]: 87%
Population Pyknosed Nuclei (%) [11]: 50%
Population Tubulin-Different-Phenotype (%) [11]: 87%
Total Cell Count [11]: 257
Population Apoptotic (%) [12]: 67%
Population Fragmented Nuclei (%) [12]: 11%
Population Healthy Nuclei (%) [12]: 55%
Population Hoechst High Intensity Objects (%) [12]: 7%
Population Membrane Permeable-Phenotype (%) [12]: 16%
Population Mitochondria Different-Phenotype (%) [12]: 62%
Population Mitotic Cells (%) [12]: 32%
Population Normal (%) [12]: 92%
Population Pyknosed Nuclei (%) [12]: 32%
Population Tubulin-Different-Phenotype (%) [12]: 86%
Total Cell Count [12]: 185
